Experimental data pooled from the literature.
CYP1A2: Cytochrome P450 1A2 (CYP1A2, Homo sapiens, UniProt P05177)

With `COc1ccc([C@@H]2CN(C(=O)[C@@H](O)CO)C[C@@]2(C)[C@@H](C)O)cc1OC1CN(c2ccc(C)cn2)C1` the Vd/F was 84.3 L (human, plasma; oral, 30 mg, single dose, healthy volunteers).
The inhibition of `COC(=O)C1CCN(C(=O)c2cccc(NCc3cnc4nc(N)nc(N)c4n3)c2)CC1` is reported as -15.2% (CYP1A2; enzyme activity, inhibitor, luciferase; 10 µM).
With `CC(C)(C)c1ccc(O)c(CN(Cc2cc(C(C)(C)C)ccc2O)C2CCC(NC(N)=O)CC2)c1` (stereo not shown) the Cmax was 609 ng/g (male C57BL/6 mouse, brain; intraperitoneal, 5 mg/kg, single dose).
With `O=S(=O)(NNc1nnc(Cl)c2ccccc12)c1ccc(F)cc1` the viability was 99.8% (Vero; cell growth or viability, MTT; 31.25 µg/mL).
For `COC(=O)C1CCN(C(=O)c2ccc(NCc3cnc4nc(N)nc(N)c4n3)cn2)CC1`, the inhibition was -8.69% (CYP1A2; enzyme activity, inhibitor, luciferase; 10 µM).
For `CCNc1nc(Nc2ccc(F)c(Cl)c2)c2ccccc2n1`, the viability was 100% (Vero; cell growth or viability, MTT; 31.25 µg/mL).
`COC(=O)C1CCN(C(=O)c2ccc(N(CCCO)Cc3cnc4nc(N)nc(N)c4n3)cc2)CC1` gave an inhibition of -2.09% (Cytochrome P450 3A4 (CYP3A4, Homo sapiens, UniProt P08684); enzyme activity, inhibitor, luciferase; 10 µM).
`COc1cc(C(=O)NC2CCN(C)CC2)c(F)cc1Nc1ncc(C(F)(F)F)c(Oc2cccc3c2C(=O)N(C)C3)n1` has a Vd/F of 873 L (human, plasma; oral, 10 mg, single dose, patients).
`Cc1cc(Nc2cc(N3CCN(C)CC3)nc(/C=C/c3ccccc3)n2)n[nH]1` has a Vd/F of 748 L (human, plasma; oral, 80 mg/m², multiple doses, patients).
The viability of `Cn1cnc2c1c(=O)n(CC(=O)Nc1c(Cl)cccc1Cl)c(=O)n2C` is reported as 7.99% (Vero; cell growth or viability, MTT; 1000 µg/mL).
